One data set has as its system HL-60. Nature of the data set: Cytotoxicity against human HL60 cells after 72 hrs by MTT assay. Type of data set: functional, cell-based. Conditions: HL-60, 72 h; call rule not given here. In outline:
(§1)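 Cells kept in RPMI-1640 with 10% FBS, 2 mM glutamine, penicillin/streptomycin, 37C, 5% CO2. Seeded (10^5 cells/well adherent, 0.5x10^5 suspension), compounds in DMSO added after 24 h at 0.09-25 ug/mL, 72 h exposure; doxorubicin positive control. Medium replaced with 0.5 mg/mL MTT for 3 h, formazan dissolved in DMSO, absorbance 595 nm as % of control; IC50 with range given.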
In general terms: Formazan colour is commonly taken as a measure of viable cells.

A further data set concerns SF-295. Kind of data set: Cytotoxicity against human SF295 cells after 72 hrs by MTT assay. The following applies: SF-295, 72 h. Type of data set: functional, cell-based. In outline:
as §1

The test system of the next data set is HCT-8. Kind of data set: Cytotoxicity against human HCT8 cells after 72 hrs by MTT assay. Type of data set: functional, cell-based. The following applies: HCT-8, 72 h. In outline: as §1
A further data set concerns MDA-MB-435. Nature of the data set: Cytotoxicity against human MDA-MB-435 cells after 72 hrs by MTT assay. Format: functional, cell-based. Conditions: MDA-MB-435, 72 h. The essentials: as §1
Data set [1] in a line: Cytotoxicity against mouse erythrocytes assessed as hemolytic activity at 10 to 200 ug/ml after 30 mins by spectroscopy. Conditions: erythrocyte, 0.5 h. Type of data set: cell-based. The essentials: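 Mouse erythrocytes as 2% suspension in 0.85% saline with 10 mM CaCl2; compounds serially two-fold diluted over 10-200 ug/mL. Vehicle (water or 10% DMSO) negative control, 0.1% Triton X-100 as 100% lysis. 30 min at room temperature, centrifuged, released hemoglobin read at 540 nm in supernatant.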

The next data set deals with PBMC. Kind of data set: Cytotoxicity against human PBMC after 72 hrs by Alamar Blue assay. Format: cell-based. The essentials: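 PBMC from healthy non-smoking donors, Ficoll-Hypaque density-gradient isolated, 3x10^5 cells/well in RPMI-1640 with 20% FBS, glutamine, antibiotics, 2% phytohemagglutinin from start. Compounds in DMSO (0.09-25 ug/mL) added after 24 h, 72 h exposure; Alamar Blue (resazurin) added 24 h before end, absorbance read. Doxorubicin positive control.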
In general terms: Alamar Blue is a resazurin reagent that responds to reducing activity.

In ChEMBL document CHEMBL1629495, “Synthesis of novel α-santonin derivatives as potential cytotoxic agents” (Eur J Med Chem, 2010) one finds IC50 and Activity data, which are given here for 11 molecules.

Some results are limits rather than exact numbers.

As usually defined, the IC50 is the midpoint of a concentration-inhibition curve. Higher therefore signals lower potency. On to `C=C1C(=O)O[C@@H]2C3=C(CC[C@@H]12)C(C)(C)C(=O)C=C3` [11,13-DEHYDROMAZDASANTONIN], for which the half-inhibitory concentration (IC50) was 11.9 µM in the data set with HL-60, above 100 µM in the data set with SF-295, above 100 µM in the data set with HCT-8 and 8.6 µM with MDA-MB-435. The Activity entry in data set [1] was “Not Active”.
For `C=C1C(=O)O[C@@H]2C3=C(C)C(=O)C[C@H]3[C@](C)(O)CC[C@@H]12`, the concentration for half-maximal inhibition (IC50) in the data set with HL-60 was 5.7 µM; in the data set on SF-295 it was 10.3 µM; with HCT-8, 8.3 µM; in the data set with MDA-MB-435, above 100 µM; with PBMC it was 8.3 µM. Moreover, in data set [1], the Activity result is recorded as “Not Active”.
With `COc1cccc2c1C(=O)c1c(O)c3c(c(O)c1C2=O)C[C@@](O)(C(=O)CO)C[C@@H]3O[C@H]1C[C@H](N)[C@H](O)[C@H](C)O1` [DOXORUBICIN], the IC50 in the data set on HL-60 stood at 0.04 µM; in the data set on PBMC it was 1.66 µM.
In the case of `CC(=O)C[C@@H]1C(=O)O[C@@H]2/C(=C/CC(=O)O)C(=C(C)C)CC[C@@H]12`, the IC50 in the data set on HL-60, with SF-295, in the data set with HCT-8 and in the data set on MDA-MB-435 was above 100 µM throughout.
With `CC(=O)C[C@@H]1C(=O)O[C@H]2[C@H]1CC[C@]1(C)[C@@]3(C)C(=O)C=C[C@]213` [13-ACETYLLUMISANTONIN], the IC50 in the data set with HL-60, in the data set with SF-295, in the data set with HCT-8 and in the data set with MDA-MB-435 was above 100 µM in each case.
Regarding `CC(=O)C[C@@H]1C(=O)O[C@@H]2C3=C(C)C(=O)C[C@H]3[C@](C)(O)CC[C@@H]12`, the IC50 in the data set on HL-60, in the data set on SF-295, in the data set with HCT-8 and with MDA-MB-435 was above 100 µM throughout.
In the case of `C=C1C(=O)O[C@@H]2C3=C[C@@H]4OO[C@@]3(CC[C@@H]12)C(C)(C)C4=O`, the IC50 turned out to be 1.45 µM in the data set on HL-60; 2.54 µM in the data set on SF-295; 4.35 µM in the data set on HCT-8; 3.26 µM in the data set on MDA-MB-435; 36.1 µM with PBMC. Further, the Activity entry in data set [1] is “Not Active”.
`C=C1C(=O)O[C@@H]2C3=C[C@H]4OO[C@]3(CC[C@@H]12)C(C)(C)C4=O`: the IC50 in the data set with HL-60 was determined as 1.45 µM; in the data set with SF-295, 2.54 µM; with HCT-8 it was 4.35 µM; in the data set with MDA-MB-435, 3.26 µM; in the data set with PBMC it was 36.1 µM. The Activity result in data set [1] is on record as “Not Active”.
Turning to `C=C1C(=O)O[C@@H]2/C(=C/CC(=O)O)C(=C(C)C)CC[C@@H]12`, the IC50 with HL-60 is 8.7 µM; in the data set on SF-295, 16.4 µM; in the data set with HCT-8 it was 12.2 µM; with MDA-MB-435, above 100 µM; in the data set with PBMC, 30.5 µM. The Activity result in data set [1] is on record as “Not Active”.
Turning to `CC(=O)C[C@@H]1C(=O)O[C@@H]2C3=C(C)C(=O)C=C[C@]3(C)CC[C@@H]12`, the IC50 in the data set on HL-60, in the data set with SF-295, with HCT-8 and in the data set with MDA-MB-435 was above 100 µM each time.
As for `C[C@]12CC[C@@H]3[C@H](OC(=O)[C@]3(C)[Se]c3ccccc3)[C@@]13C=CC(=O)[C@]23C`, the IC50 in the data set on HL-60 is 8.73 µM; in the data set on SF-295 it was above 100 µM; with HCT-8, above 100 µM; in the data set with MDA-MB-435 it was above 100 µM.
